Among the data in ChEMBL document CHEMBL4138042, “A Scaffold Merging Approach to Hsp90 C-terminal Inhibition: Synthesis and Evaluation of a Chimeric Library” (Medchemcomm, 2017) are EC50, inhibition and Activity values, retold here.

Series [1] relates to MCF7. Put plainly: Antiproliferative activity in human MCF7 cells incubated for 72 hrs by MTS/PMS cell proliferation assay. The format is functional, cell-based. To be noted: MCF7, 72 h. In short, it runs like this: (§1)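 Values are mean ± SD of at least three separate experiments, each run in triplicate.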
The next series has as its system SK-BR-3. As to the kind of experiment: Antiproliferative activity in human SKBR3 cells incubated for 72 hrs by MTS/PMS cell proliferation assay. The format is functional, cell-based. To be noted: SK-BR-3, 72 h. The procedure, abridged: as §1
Series [2] deals with T1, Heat shock protein HSP90 (Homo sapiens) (UniProt P07900+P08238). As to the kind of experiment: Inhibition of HSP90 in human PC3-MM2 cells expressing luciferase assessed as reduction in heat-denatured lucifearse refolding incubated for 1 hr by luciferase rematuration assay. The format is cell-based. In short, it runs like this: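 PC3-MM2 cells expressing firefly luciferase were heated to denature luciferase, then incubated with DMSO or test compound. Luciferase activity was then measured to gauge refolding. Read-out is RLU relative to DMSO, given as mean ± SD of at least two separate experiments run in triplicate.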

In series [3] the target is T1, Heat shock protein HSP90 (Homo sapiens). Put plainly: Inhibition of HSP90 in human MCF7 cells assessed as reduction in HER2 protein level incubated for 24 hrs by Western blotting method. The format is cell-based. In short, it runs like this:
(§2)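 Treated MCF-7 cells were analysed by western blot for the Hsp90 clients HER2, CDK4, ER-α and cyclin D1. Actin served as the Hsp90-independent control protein.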
In general terms: A western blot detects proteins with antibodies after separation by electrophoresis.

Series [4] has the same target. Put plainly: Inhibition of HSP90 in human MCF7 cells assessed as reduction in CDK4 protein level incubated for 24 hrs by Western blotting method. The format is cell-based. The procedure, abridged:
as §2

Series [5] has the same target. Put plainly: Inhibition of HSP90 in human MCF7 cells assessed as reduction in ERalpha protein level incubated for 24 hrs by Western blotting method. The format is cell-based. In short, it runs like this:
as §2

The target is the same in series [6]. Put plainly: Inhibition of HSP90 in human MCF7 cells assessed as reduction in cyclin D1 protein level incubated for 24 hrs by Western blotting method. The format is cell-based. In short, it runs like this: as §2
Series [7] deals with MCF7. As to the kind of experiment: Effect on actin protein expression in human MCF7 cells at 0.5 and 10 fold antiproliferative IC50 incubated for 24 hrs by Western blotting method. The format is cell-based. The note with it: mcf7, 24 h. In short, it runs like this: as §2
In series [8] the test system is MCF7. As to the kind of experiment: Induction of heat shock response in human MCF7 cells assessed as effect on Hsp90 protein levels at antiproliferative 0.5 and 10 fold IC50 incubated for 24 hrs by Western blotting method. The format is cell-based. To be noted: mcf7, 24 h.
Series [9] relates to MCF7. As to the kind of experiment: Induction of heat shock response in human MCF7 cells assessed as effect on Hsp70 protein levels at 0.5 and 10 fold antiproliferative IC50 incubated for 24 hrs by Western blotting method. The format is cell-based. The note with it: mcf7, 24 h.
A short description of series [10]: Inhibition of full length chicken Hsp90beta (1 to 728 amino acids). Further details: species or system Gallus gallus.

Each structure is given as a SMILES string. The source made the active and inactive calls. The calls are words filed in the database; no cut-off is given here.

Take `CN1CCC(Oc2ccc(-c3cccc(NC(=O)c4ccc(C(C)(C)C)cc4)c3)c(-c3cccc(F)c3)c2)CC1`: the EC50 in the series on MCF7 [1] worked out at 5.2 µM; in the series with SK-BR-3 it was 6.2 µM.
As for `CN1CCC(Oc2ccc(-c3ccc(NC(=O)c4ccc(Br)cc4)cc3)c(-c3cccc(F)c3)c2)CC1`, the inhibition result in [2] was “Active”. Further, the concentration giving a half-maximal response (EC50) amounted to 5.1 µM in the series on MCF7 [1] and 5.2 µM in the series on SK-BR-3.
With `CN1CCC(Oc2ccc(-c3cccc(NC(=O)c4cn(Cc5ccc(C(C)(C)C)cc5)nn4)c3)c(-c3cccc(C(F)(F)F)c3)c2)CC1`, in [2], the inhibition entry was “inactive”. For the same compound, the 50% effective concentration (EC50) in the series on MCF7 [1] and in the series on SK-BR-3 was 3 µM each time.
Turning to `CN1CCC(Oc2ccc(-c3ccc(NC(=O)c4ccc(C(C)(C)C)cc4)cc3)c(-c3cccc(F)c3)c2)CC1`, the concentration giving a half-maximal response (EC50) with MCF7 [1] and in the series with SK-BR-3 was 4.2 µM each time.
Regarding `CN1CCC(Oc2ccc(-c3cccc(NC(=O)c4ccc(C(C)(C)C)cc4)c3)c(-c3cccc(C(F)(F)F)c3)c2)CC1`, the results for the EC50 in the series on MCF7 [1] and with SK-BR-3 were 2.8 µM and 1.8 µM, respectively.
The matching figures for `CC(=O)Oc1ccc(C(=O)Nc2cccc(-c3ccc(OC4CCN(C)CC4)cc3-c3cccc(C(F)(F)F)c3)c2)cc1CC=C(C)C`: 3 µM and 2.9 µM.
With `CN1CCC(Oc2ccc(-c3cccc(NC(=O)c4cn(Cc5ccccc5)nn4)c3)c(-c3cccc(C(F)(F)F)c3)c2)CC1`, the inhibition result in series [2] is “Active”. Moreover, the inhibition result in series [3], in series [4], in series [5] and in series [6] was “Dose-dependent effect” each time. The Activity result in the series with MCF7 [7], with MCF7 [8] and in the series with MCF7 [9] was “Non-Toxic” each time. Also, the half-maximal effective concentration (EC50) in the series with MCF7 [1] was found to be 1.7 µM; with SK-BR-3, 2.2 µM.
Take `CN1CCC(Oc2ccc(-c3cccc(NC(=O)c4ccc(Br)cc4)c3)c(-c3cccc(C(F)(F)F)c3)c2)CC1`: the inhibition result in [2] was “Active”. The inhibition entry in [3], in [4], in series [5] and in series [6] was “Dose-dependent effect” throughout. Moreover, the Activity entry in the series with MCF7 [7], with MCF7 [8] and in the series on MCF7 [9] was “Non-Toxic” throughout. Besides, the results for the EC50 in the series with MCF7 [1] and in the series with SK-BR-3 were 3.9 µM and 3 µM, respectively.
With `CC(=O)Oc1ccc(C(=O)Nc2cccc(-c3ccc(OC4CCN(C)CC4)cc3-c3cccc(F)c3)c2)cc1CC=C(C)C`, the EC50 in the series on MCF7 [1] came to 4.4 µM; in the series on SK-BR-3, 3.3 µM.
On the same counts, the results for `CN1CCC(Oc2ccc(-c3ccc(NC(=O)c4ccc(C(C)(C)C)cc4)cc3)c(-c3cccc(C(F)(F)F)c3)c2)CC1` are 3 µM and 2.4 µM.
On to `CC(=O)Oc1ccc(C(=O)Nc2ccc(-c3ccc(OC4CCN(C)CC4)cc3-c3cccc(F)c3)cc2)cc1CC=C(C)C`, for which the half-maximal effective concentration (EC50) turned out to be 3.3 µM with MCF7 [1] and 3.2 µM with SK-BR-3.
Consider `CN1CCC(Oc2ccc(-c3ccc(NC(=O)c4cn(Cc5ccc([N+](=O)[O-])cc5)nn4)cc3)c(-c3cccc(C(F)(F)F)c3)c2)CC1`, for which the inhibition result in series [2] was “Active”. Also, the values for the EC50 with MCF7 [1] and in the series on SK-BR-3 were 1 µM and 0.8 µM, respectively.
For `CN1CCC(Oc2ccc(-c3ccc(NC(=O)c4cn(Cc5ccc(C(C)(C)C)cc5)nn4)cc3)c(-c3cccc(C(F)(F)F)c3)c2)CC1`, the inhibition result in series [2] was “inactive”. Moreover, the concentration for a half-maximal effect (EC50) in the series with MCF7 [1] came to 5 µM; in the series with SK-BR-3, 4.4 µM.
For the compound `COc1cccc(-c2cc(C(=O)Nc3cccc(-c4ccc(OC5CCN(C)CC5)cc4)c3)ccc2OC)c1`, the EC50 worked out at 1.6 µM with MCF7 [1] and 1.5 µM in the series on SK-BR-3.
Take `CN1CCC(Oc2ccc(-c3cccc(NC(=O)c4cn(Cc5ccc([N+](=O)[O-])cc5)nn4)c3)c(-c3cccc(C(F)(F)F)c3)c2)CC1`: the inhibition entry in series [2] was “Active”. Also, the half-maximal effective concentration (EC50) in the series with MCF7 [1] worked out at 2 µM; in the series on SK-BR-3, 1.9 µM.
With `CC(=O)Oc1ccc(C(=O)Nc2ccc(-c3ccc(OC4CCN(C)CC4)cc3-c3cccc(C(F)(F)F)c3)cc2)cc1CC=C(C)C`, the EC50 with MCF7 [1] came out at 2.6 µM; in the series with SK-BR-3, 2.3 µM.
`CN1CCC(Oc2ccc(-c3ccc(NC(=O)c4cn(Cc5ccccc5)nn4)cc3)c(-c3cccc(C(F)(F)F)c3)c2)CC1`: the inhibition entry in [2] is “Active”. Further, the EC50 in the series with MCF7 [1] stood at 2.9 µM; in the series with SK-BR-3, 2.2 µM.
On the same counts, the results for `CN1CCC(Oc2ccc(-c3cccc(NC(=O)c4ccc(Br)cc4)c3)c(-c3cccc(F)c3)c2)CC1` are “Active”, 5.6 µM and 5.9 µM.
In the case of `CO[C@@H]1[C@@H](OC(N)=O)[C@@H](O)[C@H](Oc2ccc3c(O)c(NC(=O)c4ccc(O)c(CC=C(C)C)c4)c(=O)oc3c2C)OC1(C)C` [NOVOBIOCIN], in [10], a half-maximal effect (EC50) was put at 700 µM.
As for `CN1CCC(Oc2ccc(-c3ccc(NC(=O)c4ccc(Br)cc4)cc3)c(-c3cccc(C(F)(F)F)c3)c2)CC1`, in series [2], the inhibition entry was “Active”. Also, the inhibition entry in series [3], in series [4], in series [5] and in series [6] was “Dose-dependent effect” in each case. Moreover, the Activity entry in the series with MCF7 [7], in the series with MCF7 [8] and in the series on MCF7 [9] was “Non-Toxic” throughout. Moreover, the EC50 with MCF7 [1] was 3.4 µM; with SK-BR-3, 3.5 µM.
For the compound `COc1cccc(-c2cc(C(=O)Nc3cccc(-c4ccc(OC5CCN(C)CC5)cc4-c4cccc(C(F)(F)F)c4)c3)ccc2OC)c1`, the results for the 50% effective concentration (EC50) in the series on MCF7 [1] and in the series with SK-BR-3 were 2.3 µM and 1.9 µM, respectively.
Regarding `COc1ccc(Cn2cc(C(=O)Nc3cccc(-c4ccc(OC5CCN(C)CC5)cc4-c4cccc(C(F)(F)F)c4)c3)nn2)cc1`, the inhibition entry in [2] is “Active”. The EC50 in the series on MCF7 [1] and in the series on SK-BR-3 was 4 µM throughout.
As for `COc1cccc(-c2cc(C(=O)NCCc3ccc(OC4CCN(C)CC4)cc3-c3cccc(C(F)(F)F)c3)ccc2OC)c1`, the half-maximal effective concentration (EC50) in the series with MCF7 [1] was determined as 2.7 µM; with SK-BR-3 it was 3.5 µM.
On the same counts, the results for `COc1cccc(-c2cc(C(=O)Nc3ccc(-c4ccc(OC5CCN(C)CC5)cc4-c4cccc(C(F)(F)F)c4)cc3)ccc2OC)c1` are 2.2 µM and 1.8 µM.
As to `COc1ccc(Cn2cc(C(=O)Nc3ccc(-c4ccc(OC5CCN(C)CC5)cc4-c4cccc(C(F)(F)F)c4)cc3)nn2)cc1`, the inhibition result in series [2] is “Active”. Further, the EC50 with MCF7 [1] is 0.9 µM; with SK-BR-3, 0.5 µM.
As for `COc1cccc(-c2cc(C(=O)Nc3cccc(-c4ccc(OC5CCN(C)CC5)cc4-c4cccc(F)c4)c3)ccc2OC)c1`, the EC50 turned out to be 4.2 µM in the series on MCF7 [1] and 4.1 µM with SK-BR-3.
As for `COc1cccc(-c2cc(C(=O)Nc3ccc(-c4ccc(OC5CCN(C)CC5)cc4-c4cccc(F)c4)cc3)ccc2OC)c1`, the concentration giving a half-maximal response (EC50) in the series on MCF7 [1] was 2.1 µM; with SK-BR-3, 4.2 µM.

As a reminder, the EC50 is the concentration that produces a half-maximal response.
